The nature of data set [1]: folding enthalpy; higher = less favourable; fluorescence melt of hairpins on a sequencing array, two-state fit. The settings on record: sodium 0.088 M. The procedure, abridged:
(§1)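 Cy3 signals were normalised both to pre-quench Cy3 and to control constructs. They came from library hairpins carrying annealed Cy3 and quencher oligos on a sequenced MiSeq flow cell, imaged in 50 mM Na-HEPES pH 8.0, 25 mM NaCl, in 2.5 °C steps up to 60 °C. Bootstrapped two-state fits gave melting temperature and folding enthalpy, and four replicates were combined by inverse variance. Fitted temperatures were then raised by 9.35 °C to match UV melts.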

The nature of data set [2]: melting temperature; fluorescence melt of hairpins on a sequencing array, two-state fit, raised by 9.35 °C to match UV melts. To be noted: sodium 0.088 M. The procedure, abridged:
as §1

As to GATCGGCACTCCGATC ((((((....)))))), the folding enthalpy in data set [1] is -40.5 kcal/mol. In addition, in data set [2], the Tm was found to be 57.1 °C.
Regarding GATCGGCAGCCCGATC ((((((....)))))), in data set [1], the folding enthalpy was -36.1 kcal/mol. For the same sequence, in data set [2], the Tm was found to be 54.9 °C.
On the same counts, the results for GATCGGCATACCGATC ((((((....)))))) are -40.5 kcal/mol and 56.9 °C.
On the same counts, the results for GATCGGCATCCCGATC ((((((....)))))) are -40.9 kcal/mol and 54.1 °C.
In the same order, the values of GATCGGCCATCCGATC ((((((....)))))) are -40.4 kcal/mol and 55.5 °C.
Turning to GATCGGCCGAAAGGCATC (((..(((....)))))), the folding enthalpy in data set [1] is -6.97 kcal/mol. The Tm in data set [2] was 26.9 °C.
On the same counts, the results for GATCGGCCGACCGATC ((((((....)))))) are -34.6 kcal/mol and 57.9 °C.
On the same counts, the results for GATCGGCCGTCCGATC ((((((....)))))) are -39.7 kcal/mol and 58.3 °C.
In the same order, the values of GATCGGCCTCCGATC ((((((...)))))) are -34.3 kcal/mol and 59.4 °C.
Take GATCGGCGATCCGATC ((((((....)))))): the folding enthalpy in data set [1] was -35.3 kcal/mol. For the same sequence, the Tm in data set [2] turned out to be 55 °C.
In the same order, the values of GATCGGCGCCCGATC ((((((...)))))) are -36.4 kcal/mol and 56.8 °C.
In the case of GATCGGCGCTCCGATC ((((((....)))))), the folding enthalpy in data set [1] was -37.8 kcal/mol. Also, the Tm in data set [2] worked out at 56.9 °C.
On the same counts, the results for GATCGGCGTCCGATC ((((((...)))))) are -40.5 kcal/mol and 56.4 °C.
On the same counts, the results for GATCGGCTAACCGATC ((((((....)))))) are -42.2 kcal/mol and 56.5 °C.
In the same order, the values of GATCGGCTCCCGATC ((((((...)))))) are -38.4 kcal/mol and 57.8 °C.
Consider GATCGGCTGCCGATC ((((((...)))))), for which the folding enthalpy in data set [1] was -55.3 kcal/mol. In addition, in data set [2], the Tm was 57.2 °C.
Regarding GATCGGGAACCGATC ((((((...)))))), the folding enthalpy in data set [1] was -36 kcal/mol. The Tm in data set [2] is 68.4 °C.
On the same counts, the results for GATCGGGAAGCCGATC ((((((....)))))) are -37.9 kcal/mol and 59.6 °C.
On the same counts, the results for GATCGGGAATCCGATC ((((((....)))))) are -38.6 kcal/mol and 64.8 °C.
In the same order, the values of GATCGGGAGCCCGATC ((((((....)))))) are -36.5 kcal/mol and 55.5 °C.
For GATCGGGATACCGATC ((((((....)))))), the folding enthalpy in data set [1] was -45.8 kcal/mol. For the same sequence, the Tm in data set [2] was 65.7 °C.
In the same order, the values of GATCGGGATCCCGATC ((((((....)))))) are -50.5 kcal/mol and 59.5 °C.
In the same order, the values of GATCGGGCCCCCGATC ((((((....)))))) are -43.2 kcal/mol and 59.6 °C.
Regarding GATCGGGCCCCGATC ((((((...)))))), the folding enthalpy in data set [1] was -44.1 kcal/mol. In addition, the Tm in data set [2] amounted to 57.5 °C.
On the same counts, the results for GATCGGGCGAAAGCCATC (((..(((....)))))) are -10.2 kcal/mol and 22.6 °C.
In the same order, the values of GATCGGGCTCCCGATC ((((((....)))))) are -40.6 kcal/mol and 58.5 °C.
On the same counts, the results for GATCGGGGAAACTCGGTC ((.((.(....).)).)) are -28.3 kcal/mol and 38 °C.
In the case of GATCGGGGACCCGATC ((((((....)))))), the folding enthalpy in data set [1] was -45.9 kcal/mol. Moreover, in data set [2], the Tm turned out to be 63 °C.
On the same counts, the results for GATCGGGGAGCCGATC ((((((....)))))) are -35.1 kcal/mol and 59.5 °C.
In the case of GATCGGGGGCCCGATC ((((((....)))))), the folding enthalpy in data set [1] is -40.1 kcal/mol. The Tm in data set [2] worked out at 59.7 °C.
In the same order, the values of GATCGGGGTGCCGATC ((((((....)))))) are -52.3 kcal/mol and 59.3 °C.
In the same order, the values of GATCGGGTAACCGATC ((((((....)))))) are -36.6 kcal/mol and 68.1 °C.
In the same order, the values of GATCGGGTAGCCGATC ((((((....)))))) are -41.9 kcal/mol and 62 °C.
As for GATCGGGTGCCCGATC ((((((....)))))), the folding enthalpy in data set [1] was -36.7 kcal/mol. For the same sequence, the Tm in data set [2] is 60.1 °C.
Consider GATCGGTAACCCGATC ((((((....)))))), for which the folding enthalpy in data set [1] was -32.7 kcal/mol. In addition, in data set [2], the Tm is 54.3 °C.
In the same order, the values of GATCGGTAACCGATC ((((((...)))))) are -35.5 kcal/mol and 56.1 °C.
For GATCGGTAGCCGATC ((((((...)))))), the folding enthalpy in data set [1] is -42.2 kcal/mol. Further, the Tm in data set [2] amounted to 55.4 °C.
GATCGGTAGGCCGATC ((((((....)))))): in data set [1], the folding enthalpy is -40.5 kcal/mol. Also, in data set [2], the Tm came to 57.9 °C.
On the same counts, the results for GATCGGTAGTCCGATC ((((((....)))))) are -44.4 kcal/mol and 55.6 °C.
In the same order, the values of GATCGGTATCCGATC ((((((...)))))) are -40.8 kcal/mol and 57.4 °C.
On the same counts, the results for GATCGGTCGACCGATC ((((((....)))))) are -49.7 kcal/mol and 61.4 °C.
Turning to GATCGGTGACCCGATC ((((((....)))))), the folding enthalpy in data set [1] is -36.5 kcal/mol. For the same sequence, the Tm in data set [2] stood at 55.8 °C.
On the same counts, the results for GATCGGTGACCGATC ((((((...)))))) are -38.7 kcal/mol and 55.5 °C.
On the same counts, the results for GATCGGTGCCCCGATC ((((((....)))))) are -29.1 kcal/mol and 57 °C.
Take GATCGGTGTCCGATC ((((((...)))))): the folding enthalpy in data set [1] is -32 kcal/mol. The Tm in data set [2] was 58.3 °C.
In the same order, the values of GATCGGTGTTCCGATC ((((((....)))))) are -41.3 kcal/mol and 58.6 °C.
For the sequence GATCGGTTCCCCGATC ((((((....)))))), in data set [1], the folding enthalpy was -40 kcal/mol. For the same sequence, in data set [2], the Tm was 56.8 °C.
On the same counts, the results for GATCGGTTTTCCGATC ((((((....)))))) are -45.1 kcal/mol and 60.1 °C.
On the same counts, the results for GATCGTAAAACGATC ((((((...)))))) are -36.7 kcal/mol and 54.4 °C.
On the same counts, the results for GATCGTAAGTACGATC ((((((....)))))) are -32.9 kcal/mol and 53.3 °C.
Consider GATCGTACCACGATC ((((((...)))))), for which the folding enthalpy in data set [1] is -33.7 kcal/mol. Also, in data set [2], the Tm was found to be 57.3 °C.
On the same counts, the results for GATCGTACCGACGATC ((((((....)))))) are -53.3 kcal/mol and 53.4 °C.
In the same order, the values of GATCGTACGACGATC ((((((...)))))) are -37.2 kcal/mol and 54.5 °C.
In the same order, the values of GATCGTACGTACGATC ((((((....)))))) are -36 kcal/mol and 57.9 °C.
Turning to GATCGTACTCACGATC ((((((....)))))), the folding enthalpy in data set [1] is -44.5 kcal/mol. For the same sequence, the Tm in data set [2] was found to be 53.9 °C.
On the same counts, the results for GATCGTACTTACGATC ((((((....)))))) are -39.8 kcal/mol and 55.3 °C.
On the same counts, the results for GATCGTAGAACGATC ((((((...)))))) are -36.6 kcal/mol and 55.2 °C.

The values are drawn from the array DNA melting data of Ke et al. (doi:10.1101/2024.01.08.574731).
